Reference: ChEMBL document CHEMBL1140245, “Identification of antitumor activity of pyrazole oxime ethers” (Bioorg Med Chem Lett, 2005)
Converted amounts (≈) assume the structure as drawn.

Experiments:
HCT-15 = assay: Cytotoxic activity against HCT15 cell line (human colon solid tumor cell line); format: functional, cell-based
XF498 = assay: Cytotoxic activity against XF498 cell line (human CNS solid tumor); format: functional, cell-based
SK-MEL-2 = assay: Cytotoxic activity against SKMEL-2 cell line; format: functional, cell-based, Homo sapiens
SK-OV-3 = assay: Cytotoxic activity against SKOV-3 cell line (human solid ovarian tumor cell line); format: functional, cell-based
A549 [1] = assay: Cytotoxic activity against A549 cell line (non-small cell lung carcinoma); format: functional, cell-based, Homo sapiens
HepG2 = assay: In vitro antiproliferative activity against HepG2 cell line (human liver tumor) at 1 uM concentration; format: functional
Summary of the method: (§1)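 Each cell line was exposed to test compound at a single concentration of 1 µM, and activity was reported as percent inhibition.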

MCF7 = assay: In vitro antiproliferative activity against MCF-7 cell line (human breast tumor) at 1 uM concentration; format: functional; summary of the method: as §1
A549 [2] = assay: In vitro antiproliferative activity against A549 cell line (human lung tumor) at 1 uM concentration; format: functional; summary of the method: as §1
MKN-45 = assay: In vitro antiproliferative activity against MKN45 cell line (human stomach tumor) at 1 uM concentration; format: functional; summary of the method: as §1
[3] = Homo sapiens, HCT-15, read-out: IC50
[4] = Homo sapiens, XF498, read-out: IC50
[5] = Homo sapiens, SK-MEL-2, read-out: IC50
[6] = Homo sapiens, SK-OV-3, read-out: IC50
[7] = Homo sapiens, A549, read-out: IC50

| Compound | IC50 (HCT-15; [3]) [µg/mL] | IC50 (XF498; [4]) [µg/mL] | IC50 (SK-MEL-2; [5]) [µg/mL] | IC50 (SK-OV-3; [6]) [µg/mL] | IC50 (A549 [1]; [7]) [µg/mL] | inhibition at 1 µM (HepG2) [%] | inhibition at 1 µM (MCF7) [%] | inhibition at 1 µM (A549 [2]) [%] | inhibition at 1 µM (MKN-45) [%] | other results |
| --- | --- | --- | --- | --- | --- | --- | --- | --- | --- | --- |
| Cc1nn(C)c(-n2cccn2)c1/C=N/OCc1ccc(C(=O)OC(C)(C)C)cc1 | 3.63 (≈ 9.18 µM) | 5.51 (≈ 13.9 µM) | 28.8 (≈ 72.8 µM) | 9.63 (≈ 24.4 µM) | 2.49 (≈ 6.3 µM) |  |  |  |  |  |
| Cc1nn(C)c(-n2cccc2)c1/C=N/OCc1ccc(C(=O)OC(C)(C)C)cc1 | 2.48 (≈ 6.29 µM) | 2.67 (≈ 6.77 µM) | 24.9 (≈ 63.1 µM) | 3.91 (≈ 9.91 µM) | 1.64 (≈ 4.16 µM) |  |  |  |  |  |
| COC(=O)c1ccc(CO/N=C/c2c(C)nn(C)c2Oc2ccc(Cl)cc2)cc1 |  |  |  |  |  | 20.3 | 33.6 | 49.9 | 26.1 |  |
| Cc1nn(-c2ccccc2)c(Oc2ccc(Cl)cc2)c1/C=N/OCc1ccc(C(=O)OC(C)(C)C)cc1 |  |  |  |  |  | -31.1 | -8.4 | -6.1 | -9.9 |  |
| Cc1nn(C)c(Oc2ccccc2)c1/C=N/OCCN1CCN(Cc2ccc(C(=O)OC(C)(C)C)cc2)CC1 |  |  |  |  |  | 19.8 | 32 | 44.7 | 19.2 |  |
| Cc1nn(C)c(Sc2ccccc2)c1/C=N/OCc1ccc(C(=O)OC(C)(C)C)cc1 | 0.26 (≈ 0.594 µM) | 0.28 (≈ 0.64 µM) | 4.91 (≈ 11.2 µM) | 0.92 (≈ 2.1 µM) | 0.13 (≈ 0.297 µM) |  |  |  |  |  |
| COc1ccc(CO/N=C/c2c(C)nn(C)c2Oc2ccc(Cl)cc2)cc1 |  |  |  |  |  | 13.9 | 37 | 43.9 | 28.1 |  |
| Cc1nn(C)c(N2CCCC2)c1/C=N/OCc1ccc(C(=O)OC(C)(C)C)cc1 | 0.1 (≈ 0.251 µM) | 0.12 (≈ 0.301 µM) | 14.4 (≈ 36.2 µM) | 3.19 (≈ 8 µM) | 0.13 (≈ 0.326 µM) |  |  |  |  |  |
| Cc1nn(C)c(Oc2ccccc2)c1/C=N/OCc1ccc(C(=O)OC(C)(C)C)cc1 [FENPYROXYMATE] | 0.02 (≈ 0.0474 µM) | 0.04 (≈ 0.0949 µM) | 13.3 (≈ 31.5 µM) | 0.21 (≈ 0.498 µM) | 0.12 (≈ 0.285 µM) |  |  |  |  |  |
| Cc1nn(C)c(Oc2ccccc2)c1/C=N/OCc1cccc(-c2ccccc2)c1C |  |  |  |  |  | -13.2 | 24.4 | 5 | -12.1 |  |
| Cc1nn(C)c(Oc2ccccc2)c1/C=N/OCCN1CCN(Cc2ccccc2)CC1 |  |  |  |  |  | 6.7 | 23.4 | 28.4 | 10.5 |  |
| Cc1nn(C)c(Oc2ccccc2)c1/C=N/OCCN1CCOCC1 |  |  |  |  |  | -40.5 | 5.4 | -19.4 | -28 |  |
| CCOC(=O)c1ccc(CO/N=C/c2c(C)nn(-c3ccccc3)c2Oc2ccc(Cl)cc2)cc1 |  |  |  |  |  | -31.8 | 12 | -9.9 | -17.8 |  |
| CC(C)c1nn(-c2ccccc2)c(Oc2ccc(Cl)cc2)c1/C=N/OCc1ccc(C(F)(F)F)cc1 |  |  |  |  |  | -2.2 | -1.9 | -12.1 | -15.4 |  |
| Cc1nn(C)c(Oc2ccccc2)c1/C=N/OCc1ccc([N+](=O)[O-])cc1 |  |  |  |  |  | -2.8 | 24 | 39.4 | 18.3 |  |
| CISPLATIN |  |  |  |  |  |  |  |  |  | IC50 (HCT-15; hct-15): 6.91 µg/mL; IC50 (XF498; xf498): 3.47 µg/mL; IC50 (SK-MEL-2; sk-mel-2): 3.28 µg/mL; IC50 (SK-OV-3; sk-ov-3): 3.42 µg/mL; IC50 (A549 [1]; a549): 3.09 µg/mL |
| Cc1nn(C)c(Oc2ccc(Cl)cc2)c1/C=N/OCc1ccc(C(=O)OC(C)(C)C)cc1 | 0.01 (≈ 0.0219 µM) | 0.02 (≈ 0.0439 µM) | 18.8 (≈ 41.2 µM) | 0.28 (≈ 0.614 µM) | 0.1 (≈ 0.219 µM) |  |  |  |  |  |
| Cc1nn(-c2ccccn2)c(Oc2ccccc2)c1/C=N/OCc1ccc(C(=O)OC(C)(C)C)cc1 |  |  |  |  |  | -25.1 | -14.8 | -9.1 | -9.8 |  |

| Compound | IC50 (HCT-15; [3]) [µg/mL] | IC50 (XF498; [4]) [µg/mL] | IC50 (SK-MEL-2; [5]) [µg/mL] | IC50 (SK-OV-3; [6]) [µg/mL] | IC50 (A549 [1]; [7]) [µg/mL] | inhibition at 1 µM (HepG2) [%] | inhibition at 1 µM (MCF7) [%] | inhibition at 1 µM (A549 [2]) [%] | inhibition at 1 µM (MKN-45) [%] | other results |
| --- | --- | --- | --- | --- | --- | --- | --- | --- | --- | --- |
| CCOC(=O)c1ccc(CO/N=C/c2c(C)nn(C)c2Oc2ccc(Cl)cc2)cc1 |  |  |  |  |  | 27.4 | 33.9 | 48.2 | 20.9 |  |
| COc1cccc2c1C(=O)c1c(O)c3c(c(O)c1C2=O)C[C@@](O)(C(=O)CO)C[C@@H]3O[C@H]1C[C@H](N)[C@H](O)[C@H](C)O1 [DOXORUBICIN] | 0.28 (≈ 0.515 µM) | 0.09 (≈ 0.166 µM) | 0.07 (≈ 0.129 µM) | 0.09 (≈ 0.166 µM) | 0.05 (≈ 0.092 µM) |  |  |  |  |  |
| Cc1nn(C)c(Oc2ccccc2)c1/C=N/OCCN1CCN(Cc2ccc(C(F)(F)F)cc2)CC1 |  |  |  |  |  | 14.4 | 37.7 | 39.7 | 15.4 |  |
| Cc1nn(C)c(Oc2ccccc2)c1/C=N/OCCN(C)C |  |  |  |  |  | -36.1 | 8.9 | -5.9 | -29 |  |
| COc1cccc(CO/N=C/c2c(C)nn(C)c2Oc2ccccc2)c1 |  |  |  |  |  | -41.2 | 8.4 | 1 | -19.6 |  |
| CC(C)c1nn(-c2ccccc2)c(Oc2ccc(Cl)cc2)c1/C=N/OCc1ccc(C(=O)OC(C)(C)C)cc1 |  |  |  |  |  | -14.7 | -4.9 | -10 | -27 |  |
| Cc1nn(C)c(Oc2ccccc2)c1/C=N/OCc1ccc(C(F)(F)F)cc1 |  |  |  |  |  | 5.8 | 30.5 | 34.7 | 11 |  |
| Cc1nn(C)c(Oc2ccc(Cl)cc2)c1/C=N/OCc1ccc([N+](=O)[O-])cc1 |  |  |  |  |  | 18.4 | 27.1 | 39.6 | 24.6 |  |
| Cc1nn(C)c(Oc2ccccc2)c1/C=N/OCCN1CCCCC1 |  |  |  |  |  | -29 | 3.2 | -9.9 | -22.5 |  |
| Cc1nn(C)c(Oc2ccc(Cl)cc2)c1/C=N/OCc1ccc(C(F)(F)F)cc1 |  |  |  |  |  | 20.6 | 16.4 | 50.9 | 27.6 |  |
| Cc1ccc(CO/N=C/c2c(C)nn(C)c2Oc2ccccc2)cc1 |  |  |  |  |  | 8.4 | 38.2 | 29.1 | 17.9 |  |
| Cc1ccc(CO/N=C/c2c(C)nn(C)c2Oc2ccc(Cl)cc2)cc1 |  |  |  |  |  | 31.3 | 30.7 | 50 | 30.4 |  |
| Cc1nn(C)c(N(C)C)c1/C=N/OCc1ccc(C(=O)OC(C)(C)C)cc1 | 6.22 (≈ 16.7 µM) | 3.87 (≈ 10.4 µM) | 23.9 (≈ 64.3 µM) | 9.06 (≈ 24.3 µM) | 2.76 (≈ 7.41 µM) |  |  |  |  |  |
| Cc1nn(C)c(-n2ccnc2)c1/C=N/OCc1ccc(C(=O)OC(C)(C)C)cc1 | 8.67 (≈ 21.9 µM) | 8.15 (≈ 20.6 µM) | 9.35 (≈ 23.6 µM) | 14.1 (≈ 35.6 µM) | 5.93 (≈ 15 µM) |  |  |  |  |  |
| Cc1nn(C)c(N2CCOCC2)c1/C=N/OCc1ccc(C(=O)OC(C)(C)C)cc1 | 1.83 (≈ 4.41 µM) | 1.04 (≈ 2.51 µM) | 16.7 (≈ 40.3 µM) | 8.87 (≈ 21.4 µM) | 0.39 (≈ 0.941 µM) |  |  |  |  |  |
| Cc1c(CO/N=C/c2c(-c3ccccc3)nn(-c3ccccc3)c2Oc2ccc(Cl)cc2)cccc1-c1ccccc1 |  |  |  |  |  | -14.8 | -17.5 | -10.1 | -15 |  |
| Cc1nn(C)c(Oc2ccccc2)c1/C=N/OCCN1CCCC1 |  |  |  |  |  | -25 | 7.7 | -8.2 | -24.2 |  |
| Cc1nn(C)c(-n2ccc3ccccc32)c1/C=N/OCc1ccc(C(=O)OC(C)(C)C)cc1 | 1.57 (≈ 3.53 µM) | 1.61 (≈ 3.62 µM) | 26.5 (≈ 59.6 µM) | 2.07 (≈ 4.66 µM) | 0.43 (≈ 0.967 µM) |  |  |  |  |  |
